Data taken from ChEMBL document CHEMBL1138428, “5-Heteroatom substituted pyrazoles as canine COX-2 inhibitors. Part III: molecular modeling studies on binding contribution of 1-(5-methylsulfonyl)pyrid-2-yl and 4-nitrile” (Bioorg Med Chem Lett, 2007).
Converted amounts (≈) assume the structure as drawn.

Species on record: Canis lupus familiaris
Assay: Inhibition of COX2 in canine whole blood at 0.5 uM
Type: tissue-based
Settings: not given

Row | Structure (SMILES) | inhibition
1 | CC(C)COc1c(C#N)c(C(F)(F)F)nn1-c1ccc(S(C)(=O)=O)cc1 | 25.4%
2 | CS(=O)(=O)c1ccc(-n2nc(C(F)F)c(C#N)c2-c2cc(F)cc(F)c2)nc1 | 96.8%
3 | CC(C)(C)CNc1cc(C(F)(F)F)nn1-c1ccc(S(C)(=O)=O)cn1 | -6.3%
4 | C[C@@H]1CN(c2c(C#N)c(C(F)(F)F)nn2-c2ccc(S(C)(=O)=O)cn2)[C@H](C)CO1 (relative stereo) | 70.8%
5 | CS(=O)(=O)c1ccc(-n2nc(C(F)(F)F)c(C#N)c2NC2CCC2)nc1 | 78.7%
6 | CS(=O)(=O)c1ccc(-n2nc(C(F)(F)F)c(C#N)c2OCC2CCC2)nc1 | 97.1%
7 | CC(C)COc1c(C#N)c(C(F)(F)F)nn1-c1ccc(S(C)(=O)=O)cn1 | 93.1%
8 | CS(=O)(=O)c1ccc(-n2nc(C(F)F)c(C#N)c2-c2cc(F)cc(F)c2)cc1 | 86.4%
9 | CCC(C)Oc1c(C#N)c(C(F)(F)F)nn1-c1ccc(S(C)(=O)=O)cc1 (stereo not drawn) | 14.7%
10 | C[C@@H]1CN(c2c(C#N)c(C(F)F)nn2-c2ccc(S(C)(=O)=O)cc2)[C@H](C)CO1 (relative stereo) | 31.7%
11 | CS(=O)(=O)c1ccc(-n2nc(C(F)(F)F)c(C#N)c2NCC2CC2)nc1 | 79.3%
12 | CC(C)COc1cc(C(F)(F)F)nn1-c1ccc(S(C)(=O)=O)cn1 | 18.4%
13 | CS(=O)(=O)c1ccc(-n2nc(C(F)F)c(C#N)c2-c2ccccc2)nc1 | 98.3%
14 | CS(=O)(=O)c1ccc(-n2nc(C(F)(F)F)c(C#N)c2-c2ccccc2)nc1 | 74.3%

Test system: not listed separately
Assay: Aqueous solubility of the compound
Type: physicochemical
Settings: not given

Row | Structure (SMILES) | solubility
15 | CS(=O)(=O)c1ccc(-n2nc(C(F)(F)F)cc2OC2CCCC2)cc1 | 25 µg/mL (≈ 66.8 µM)
16 | CC(C)(C)CNc1c(C#N)c(C(F)F)nn1-c1ccc(S(C)(=O)=O)cc1 | > 200 µg/mL
17 | C[C@@H]1CN(c2cc(C(F)(F)F)nn2-c2ccc(S(C)(=O)=O)cn2)[C@H](C)CO1 (relative stereo) | 100 µg/mL (≈ 247 µM)
18 | CS(=O)(=O)c1ccc(-n2nc(C(F)(F)F)cc2OCC2CCC2)cc1 | 25 µg/mL (≈ 66.8 µM)
19 | CS(=O)(=O)c1ccc(-n2nc(C(F)(F)F)cc2OCC2CCC2)nc1 | 100 µg/mL (≈ 266 µM)
20 | CS(=O)(=O)c1ccc(-n2nc(C(F)F)c(C#N)c2NCC2CC2)cc1 | > 200 µg/mL
21 | CS(=O)(=O)c1ccc(-n2nc(C(F)F)c(C#N)c2-c2cc(F)cc(F)c2)nc1 | 50 µg/mL (≈ 122 µM)
22 | C[C@@H]1CN(c2c(C#N)c(C(F)(F)F)nn2-c2ccc(S(C)(=O)=O)cn2)[C@H](C)CO1 (relative stereo) | > 200 µg/mL
23 | CC(C)COc1c(C#N)c(C(F)(F)F)nn1-c1ccc(S(C)(=O)=O)cn1 | < 25 µg/mL
24 | CS(=O)(=O)c1ccc(-n2nc(C(F)F)c(C#N)c2NC2CCCC2)cc1 | 100 µg/mL (≈ 263 µM)
25 | CCC(C)Oc1c(C#N)c(C(F)(F)F)nn1-c1ccc(S(C)(=O)=O)cc1 (stereo not drawn) | 50 µg/mL (≈ 129 µM)
26 | C[C@@H]1CN(c2c(C#N)c(C(F)F)nn2-c2ccc(S(C)(=O)=O)cc2)[C@H](C)CO1 (relative stereo) | 50 µg/mL (≈ 122 µM)
27 | CC(C)COc1cc(C(F)(F)F)nn1-c1ccc(S(C)(=O)=O)cn1 | 50 µg/mL (≈ 138 µM)
28 | CC(C)(C)COc1cc(C(F)(F)F)nn1-c1ccc(S(C)(=O)=O)cc1 | 50 µg/mL (≈ 133 µM)
29 | CS(=O)(=O)c1ccc(-n2nc(C(F)(F)F)c(C#N)c2-c2ccccc2)nc1 | 100 µg/mL (≈ 255 µM)

Test system: not listed separately
Assay: Inhibition of COX1 in canine whole blood
Type: tissue-based
Settings: Canis lupus familiaris
Method in brief: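 Canine whole blood without heparin (0.5 mL) added directly to drug, then incubated 1 h at 37 °C. COX-1 activity read as platelet thromboxane B2 by enzyme immunoassay, with no-drug samples as maximum-TXB2 controls. Run in duplicate or triplicate.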

Row | Structure (SMILES) | IC50
30 | CC(C)(C)CNc1c(C#N)c(C(F)F)nn1-c1ccc(S(C)(=O)=O)cc1 | > 500 nM
31 | C[C@@H]1CN(c2cc(C(F)(F)F)nn2-c2ccc(S(C)(=O)=O)cn2)[C@H](C)CO1 (relative stereo) | > 5000 nM
32 | CC(C)COc1c(C#N)c(C(F)(F)F)nn1-c1ccc(S(C)(=O)=O)cc1 | > 500 nM
33 | CS(=O)(=O)c1ccc(-n2nc(C(F)F)c(C#N)c2NCC2CC2)cc1 | > 500 nM
34 | CS(=O)(=O)c1ccc(-n2nc(C(F)F)c(C#N)c2-c2cc(F)cc(F)c2)nc1 | 22300 nM
35 | C[C@@H]1CN(c2c(C#N)c(C(F)(F)F)nn2-c2ccc(S(C)(=O)=O)cn2)[C@H](C)CO1 (relative stereo) | > 50000 nM
36 | CS(=O)(=O)c1ccc(-n2nc(C(F)(F)F)c(C#N)c2NC2CCC2)nc1 | 1240 nM
37 | CS(=O)(=O)c1ccc(-n2nc(C(F)(F)F)c(C#N)c2OCC2CCC2)nc1 | 10600 nM
38 | CC(C)COc1c(C#N)c(C(F)(F)F)nn1-c1ccc(S(C)(=O)=O)cn1 | 1870 nM
39 | CS(=O)(=O)c1ccc(-n2nc(C(F)F)c(C#N)c2NC2CCCC2)cc1 | > 500 nM
40 | CS(=O)(=O)c1ccc(-n2nc(C(F)F)c(C#N)c2-c2cc(F)cc(F)c2)cc1 | > 50000 nM
41 | CCC(C)Oc1c(C#N)c(C(F)(F)F)nn1-c1ccc(S(C)(=O)=O)cc1 (stereo not drawn) | > 500 nM
42 | CS(=O)(=O)c1ccc(-n2nc(C(F)(F)F)c(C#N)c2NCC2CC2)nc1 | 1880 nM
43 | CC(C)COc1cc(C(F)(F)F)nn1-c1ccc(S(C)(=O)=O)cn1 | > 50000 nM
44 | CS(=O)(=O)c1ccc(-n2nc(C(F)F)c(C#N)c2-c2ccccc2)nc1 | 5600 nM
45 | CS(=O)(=O)c1ccc(-n2nc(C(F)(F)F)c(C#N)c2-c2ccccc2)nc1 | 5820 nM

Species on record: Canis lupus familiaris
Assay: Selectivity for COX2 over COX1 in canine whole blood
Type: tissue-based
Settings: not given

Row | Structure (SMILES) | Ratio IC50
46 | CS(=O)(=O)c1ccc(-n2nc(C(F)F)c(C#N)c2-c2cc(F)cc(F)c2)nc1 | 131
47 | C[C@@H]1CN(c2c(C#N)c(C(F)(F)F)nn2-c2ccc(S(C)(=O)=O)cn2)[C@H](C)CO1 (relative stereo) | > 208
48 | CS(=O)(=O)c1ccc(-n2nc(C(F)(F)F)c(C#N)c2NC2CCC2)nc1 | 5.39
49 | CS(=O)(=O)c1ccc(-n2nc(C(F)(F)F)c(C#N)c2OCC2CCC2)nc1 | 133
50 | CC(C)COc1c(C#N)c(C(F)(F)F)nn1-c1ccc(S(C)(=O)=O)cn1 | 17
51 | CS(=O)(=O)c1ccc(-n2nc(C(F)F)c(C#N)c2-c2cc(F)cc(F)c2)cc1 | > 833
52 | CS(=O)(=O)c1ccc(-n2nc(C(F)(F)F)c(C#N)c2NCC2CC2)nc1 | 17
53 | CC(C)COc1cc(C(F)(F)F)nn1-c1ccc(S(C)(=O)=O)cn1 | > 12
54 | CS(=O)(=O)c1ccc(-n2nc(C(F)F)c(C#N)c2-c2ccccc2)nc1 | > 112
55 | CS(=O)(=O)c1ccc(-n2nc(C(F)(F)F)c(C#N)c2-c2ccccc2)nc1 | 48.5

Test system: not listed separately
Assay: Inhibition of COX2 in canine whole blood
Type: tissue-based
Settings: Canis lupus familiaris
Method in brief: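 Heparinized canine whole blood (0.5 mL) added to drug plus LPS to stimulate PGE2, then incubated overnight at 37 °C. Controls were LPS without drug (maximum) and vehicle only (background). EDTA added to 0.3% final, samples centrifuged, and plasma stored at −20 °C. PGE2 measured by EIA. Run in duplicate or triplicate.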

Row | Structure (SMILES) | IC50
56 | CS(=O)(=O)c1ccc(-n2nc(C(F)(F)F)cc2OC2CCCC2)cc1 | > 500 nM
57 | CC(C)(C)CNc1c(C#N)c(C(F)F)nn1-c1ccc(S(C)(=O)=O)cc1 | > 500 nM
58 | CC(C)COc1cc(C(F)(F)F)nn1-c1ccc(S(C)(=O)=O)cc1 | > 500 nM
59 | C[C@@H]1CN(c2cc(C(F)(F)F)nn2-c2ccc(S(C)(=O)=O)cn2)[C@H](C)CO1 (relative stereo) | > 5000 nM
60 | CS(=O)(=O)c1ccc(-n2nc(C(F)(F)F)cc2OCC2CCC2)cc1 | > 500 nM
61 | CS(=O)(=O)c1ccc(-n2nc(C(F)(F)F)cc2OCC2CCC2)nc1 | > 500 nM
62 | CC(C)COc1c(C#N)c(C(F)(F)F)nn1-c1ccc(S(C)(=O)=O)cc1 | > 500 nM
63 | CS(=O)(=O)c1ccc(-n2nc(C(F)F)c(C#N)c2NCC2CC2)cc1 | > 500 nM
64 | CS(=O)(=O)c1ccc(-n2nc(C(F)F)c(C#N)c2-c2cc(F)cc(F)c2)nc1 | 170 nM
65 | CC(C)(C)CNc1cc(C(F)(F)F)nn1-c1ccc(S(C)(=O)=O)cn1 | > 500 nM
66 | C[C@@H]1CN(c2c(C#N)c(C(F)(F)F)nn2-c2ccc(S(C)(=O)=O)cn2)[C@H](C)CO1 (relative stereo) | 240 nM
67 | CS(=O)(=O)c1ccc(-n2nc(C(F)(F)F)c(C#N)c2NC2CCC2)nc1 | 230 nM
68 | CS(=O)(=O)c1ccc(-n2nc(C(F)(F)F)c(C#N)c2OCC2CCC2)nc1 | 80 nM
69 | CC(C)COc1c(C#N)c(C(F)(F)F)nn1-c1ccc(S(C)(=O)=O)cn1 | 110 nM
70 | CS(=O)(=O)c1ccc(-n2nc(C(F)F)c(C#N)c2NC2CCCC2)cc1 | > 500 nM
71 | CS(=O)(=O)c1ccc(-n2nc(C(F)F)c(C#N)c2-c2cc(F)cc(F)c2)cc1 | 60 nM
72 | CCC(C)Oc1c(C#N)c(C(F)(F)F)nn1-c1ccc(S(C)(=O)=O)cc1 (stereo not drawn) | > 500 nM
73 | C[C@@H]1CN(c2c(C#N)c(C(F)F)nn2-c2ccc(S(C)(=O)=O)cc2)[C@H](C)CO1 (relative stereo) | > 500 nM
74 | CS(=O)(=O)c1ccc(-n2nc(C(F)(F)F)c(C#N)c2NCC2CC2)nc1 | 110 nM
75 | CC(C)COc1cc(C(F)(F)F)nn1-c1ccc(S(C)(=O)=O)cn1 | 4070 nM
76 | CC(C)(C)COc1cc(C(F)(F)F)nn1-c1ccc(S(C)(=O)=O)cc1 | > 500 nM
77 | CS(=O)(=O)c1ccc(-n2nc(C(F)F)c(C#N)c2-c2ccccc2)nc1 | < 50 nM
78 | CS(=O)(=O)c1ccc(-n2nc(C(F)(F)F)c(C#N)c2-c2ccccc2)nc1 | 120 nM
